The results in this text go back to ChEMBL document CHEMBL4000155, “Synthesis and Antileukemic Activities of Piperlongumine and HDAC Inhibitor Hybrids against Acute Myeloid Leukemia Cells” (J Med Chem, 2016).

Data set [1] deals with U-937. The data set can be described thus: Induction of apoptosis in p53 null human U937 cells at 2 uM after 24 hrs by annexin V-FITC/PI staining based flow cytometry. Format: functional. A digest of the protocol: (§1)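 Human U937 AML cells (p53 null) in RPMI 1640 with 10% FBS, 2 mM L-glutamine, penicillin/streptomycin, 37 °C, 5% CO2. Exposed 24 h to compound alone or with SAHA; vehicle DMSO < 0.1% v/v. Annexin V-FITC/PI staining and flow cytometry, reported as % Annexin V+ cells. Three independent experiments in triplicate; one representative shown. EC50 taken as concentration giving 50% Annexin V+ cells versus vehicle.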
Background: In flow cytometry, cells or beads pass a laser one at a time.

Data set [2] can be described thus: Chemical stability of the compound in pH 7.4 phosphate buffer at 50 uM incubated up to 4 hrs in presence of GSH by HPLC analysis. To be noted: pH 7.4, 4 h. Format: physicochemical. A digest of the protocol: (§2)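 Compound at 50 μM incubated with or without 5 mM GSH in phosphate buffer pH 7.4 at 37 °C for up to 4 h. Mixtures analysed by HPLC with water/0.1% formic acid/10% methanol versus 0.1% formic acid in acetonitrile, 0.5 mL/min, 10–80% B gradient over 18 min.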

Another data set relates to MCF-10A. The data set can be described thus: Cytotoxicity against human MCF10A cells assessed as decrease in cell viability at 0.5 to 5 uM after 24 hrs by MTT assay. In kind it is cell-based. A digest of the protocol: (§3)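 MCF-10A (DMEM/F12, 5% horse serum, hydrocortisone, cholera toxin, insulin, EGF) and U937 (RPMI 1640, 10% FBS) were exposed to 0.5–5 μM, alone or PL+SAHA 1:1, for 24 h. MTT 0.05 mg/mL, 3 h at 37 °C, DMSO solubilization, A570. Viability given as mean ± SD of four to six independent experiments. DMSO <0.1% vehicle control.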
For orientation: Tetrazolium dyes change colour on reduction, which living cells bring about.

The subject of data set [3] is U-937. The data set can be described thus: Cytotoxicity against p53 null human U937 cells assessed as decrease in cell viability at 0.5 to 5 uM after 24 hrs by MTT assay. In kind it is functional, cell-based. A digest of the protocol:
as §3

For the next data set, the species on record is Homo sapiens. Particulars: at 1 µM.
Data set [4] has as its system U-937. The data set can be described thus: Induction of apoptosis in p53 null human U937 cells at 0.25 uM after 24 hrs by annexin V-FITC/PI staining based flow cytometry. Format: functional. A digest of the protocol: (§4)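 Cells treated 24 h, single agents or SAHA+PL at 1:1 (each drug at the stated concentration). Annexin V-FITC/PI kit staining, then flow cytometry, reported as % Annexin V+ cells. Three independent experiments in triplicate, with data from one representative experiment. DMSO <0.1% vehicle control.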

Data set [5] has as its system U-937. Briefly: Induction of apoptosis in p53 null human U937 cells assessed as PARP-1 cleavage at 0.25 to 0.5 uM after 24 hrs by Western blot analysis. Format: functional, cell-based. A digest of the protocol:
(§5)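 U937 cells exposed for 24 h. Lysates with protease/phosphatase inhibitors were separated by SDS-PAGE, transferred to PVDF and probed for PARP and cleaved caspase-3, with β-actin as loading control.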

The nature of data set [6]: Chemical stability of the compound in pH 7.4 phosphate buffer at 50 uM incubated up to 4 hrs in absence of GSH by HPLC analysis. Particulars: pH 7.4, 4 h. In kind it is physicochemical. A digest of the protocol:
as §2

Data set [7] has as its system AML. The data set can be described thus: Induction of apoptosis in patient derived AML cells assessed as caspase 3 cleavage at 0.25 to 2 uM after 24 hrs by Western blot analysis. In kind it is functional, cell-based. Particulars: Homo sapiens. A digest of the protocol: (§6)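 Primary AML patient cells, Ficoll-Hypaque purified and grown in RPMI 1640/20% FBS with ITS and 5637 supernatant. Exposed 24 h; whole-cell lysates prepared with protease/phosphatase inhibitors, run on SDS-PAGE, blotted to PVDF and probed for PARP and cleaved caspase-3.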

Data set [8] relates to U-937. The data set can be described thus: Induction of apoptosis in p53 null human U937 cells assessed as caspase 3 cleavage at 0.25 to 0.5 uM after 24 hrs by Western blot analysis. In kind it is functional, cell-based. A digest of the protocol:
as §5
In general terms: A western blot detects proteins with antibodies after separation by electrophoresis.

The test system of data set [9] is U-937. The data set can be described thus: Induction of apoptosis in p53 null human U937 cells at 0.25 to 0.5 uM preincubated with NAC for 3 hrs followed by compound addition measured after 24 hrs by annexin V-FITC/PI staining based flow cytometry. In kind it is functional, cell-based. A digest of the protocol: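 U937 cells preincubated 3 h with 3 mM NAC or vehicle, washed with PBS, then drug-treated 24 h. Annexin V-FITC/PI staining by flow cytometry, reported as % Annexin V+.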

Data set [10] concerns AML. The data set can be described thus: Induction of apoptosis in patient derived AML-91 cells after 24 hrs by annexin V-FITC/PI staining based flow cytometry. To be noted: Homo sapiens. In kind it is functional, cell-based. A digest of the protocol: (§7)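 Primary AML samples purified by Ficoll-Hypaque density centrifugation and cultured in RPMI 1640 with 20% FBS, ITS and 20% 5637 bladder cancer cell supernatant as a GM-CSF source. Treated 24 h, then Annexin V-FITC/PI flow cytometry as % Annexin V+. Single experiment in triplicate.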

In data set [11] the test system is AML. The data set can be described thus: Induction of apoptosis in patient derived AML-92 cells after 24 hrs by annexin V-FITC/PI staining based flow cytometry. In kind it is functional, cell-based. Particulars: Homo sapiens. A digest of the protocol:
as §7

Data set [12] concerns U-937. Briefly: Induction of apoptosis in p53 null human U937 cells at 1 uM after 24 hrs by annexin V-FITC/PI staining based flow cytometry. Format: functional. A digest of the protocol:
as §4

In data set [13] the test system is AML. Briefly: Induction of apoptosis in patient derived AML cells assessed as PARP-1 cleavage at 0.25 to 2 uM after 24 hrs by Western blot analysis. Format: functional, cell-based. To be noted: Homo sapiens. A digest of the protocol:
as §6

The subject of data set [14] is U-937. The data set can be described thus: Induction of apoptosis in p53 null human U937 cells at 0.5 uM after 24 hrs by annexin V-FITC/PI staining based flow cytometry. In kind it is functional. A digest of the protocol:
as §4

Data set [15] can be described thus: Antiproliferative activity against human CMS cells after 72 hrs by MTT assay. Format: functional, cell-based. A digest of the protocol: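 AML cell lines grown in RPMI 1640 with 10% FBS (20% for MOLM-13), 2 mM L-glutamine and penicillin/streptomycin at 37 °C, 5% CO2. Ara-C-resistant HL-60 and CMK sublines came from stepwise cytarabine selection and were kept in 600 nM or 300 nM cytarabine respectively. Cells were treated 72 h. MTT 0.05 mg/mL, 3 h at 37 °C, DMSO solubilization, absorbance at 570 nm. IC50 given ± SEM.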

The subject of data set [16] is U-937. Briefly: Induction of DNA damage in p53 null human U937 cells at 2 uM after 20 hrs by SYBR gold staining based alkaline comet assay. Format: functional, cell-based. A digest of the protocol: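 U937 cells treated 20 h with SAHA and PL alone or combined (16 h for hybrids). Alkaline single-cell gel electrophoresis, SYBR Gold staining, microscopy. Median % DNA in tail from 4 replicate gels ± s.e.m.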

Data set [17] deals with U-937. Briefly: Induction of apoptosis in p53 null human U937 cells at 2 uM preincubated with NAC for 3 hrs followed by compound addition measured after 24 hrs by annexin V-FITC/PI staining based flow cytometry. Format: functional, cell-based. A digest of the protocol:
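U937 cells preincubated 3 h with 3 mM NAC or vehicle and washed with PBS to remove excess NAC. Then drug alone or with SAHA for 24 h. Apoptosis scored as % Annexin V+ by Annexin V-FITC/PI flow cytometry; vehicle DMSO < 0.1% v/v.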

Data set [18] has as its system U-937. Briefly: Induction of cell death in p53 null human U937 cells at 1 to 4 uM after 24 hrs by annexin V-FITC/PI staining based flow cytometry. In kind it is functional. A digest of the protocol:
as §1

For data set [19], the system named is U-937. Briefly: Induction of apoptosis in p53 null human U937 cells at 0.25 to 2 uM after 24 hrs by annexin V-FITC/PI staining based flow cytometry. Format: functional, cell-based. A digest of the protocol: as §4

Calls of active or inactive are those of the source. The rule behind the calls is not given here.

For `COc1cc(C(=O)N2CCC=C(Cl)C2=O)cc(OC)c1OCCCCCCC(=O)NO`, the Activity in the data set with U-937 [1] is reported as 40%; in the data set with MCF-10A, “Non-Toxic”. In data set [2], the Stability result is on record as “Unstable”. Moreover, the result with U-937 [3] was Active. Also, the inhibition result in the data set filed under Homo sapiens was “Active”.

Turning to `COc1cc(/C=C/C(=O)N2CCC=C(Cl)C2=O)cc(OC)c1OCCCCCCC(=O)NO`, the Activity in the data set with U-937 [1] is 100%; in the data set with U-937 [4] it was 29.9%; with AML [10], “Dose-dependent effect”; in the data set with AML [11], “Dose-dependent effect”; with U-937 [12], 88%; in the data set with MCF-10A it was “Toxic”. This compound also displayed an Activity in the data set with U-937 [14] of 49.2%. For the same compound, the result in the data set with U-937 [5], with AML [7], in the data set with U-937 [8], with U-937 [3] and in the data set on AML [13] was Active. The Stability entry in data set [6] is reported as “Stable”; in data set [2], “Unstable”. In addition, the result in the data set with U-937 [9] was inactive. For the same compound, the inhibition result in the data set filed under Homo sapiens is “Active”.

As for `COC(=O)CCCCCCOc1c(OC)cc(/C=C/C(=O)N2CCC=C(Cl)C2=O)cc1OC`, the Activity in the data set with U-937 [12] turned out to be 29.7%. Besides, in the data set listed under Homo sapiens, the inhibition entry was “inactive”.

As for `O=C(CCCCCCC(=O)Nc1ccccc1)NO` [VORINOSTAT], the Activity is 25% in the data set with U-937 [1] and “Non-Toxic” with MCF-10A. Also, in data set [15], the IC50 is 1.02 µM. Moreover, the result in the data set on U-937 [16] and in the data set with U-937 [17] was inactive. Also, the outcome in the data set on U-937 [18] was Active.

Take `COc1cc(/C=C/C(=O)N2CCCCC2=O)cc(OC)c1OCCCCCCC(=O)NO`: the result in the data set with U-937 [19] was inactive. In addition, the inhibition result in the data set listed under Homo sapiens was “Active”.

As to `COC(=O)CCCCCCOc1c(OC)cc(/C=C/C(=O)N2CCC=CC2=O)cc1OC`, the outcome with U-937 [19] was inactive. For the same compound, the inhibition entry in the data set filed under Homo sapiens is “inactive”.

On to `COc1cc(/C=C/C(=O)N2CCC(C)=CC2=O)cc(OC)c1OCCCCCCC(=O)NO`, for which the result in the data set on U-937 [19] was inactive. Further, the inhibition result in the data set filed under Homo sapiens was “Active”.

Take `COc1cc(C(=O)N2CCC=CC2=O)cc(OC)c1OCCCCCCC(=O)NO`: the Activity was 40% with U-937 [1] and “Non-Toxic” with MCF-10A. The result in the data set with U-937 [3] was Active. Moreover, the inhibition entry in the data set filed under Homo sapiens was “Active”.

Usually IC50 stands for the point on the concentration scale where inhibition reaches its midpoint.
